Measurements: the RNAGym collection of RNA variant scans (doi:10.1002/anie.201605470)

B1: Osa-1-4 twister ribozyme (parent)
chain: CCGCCUAACACUGCCAAUGCCGGUCCCAAGCCCGGAUAAAAGUGGAGGGGGCGG

Variants of: B1
Assay: self-cleavage, relative activity (ratio to wild type); higher = more cleavage; co-transcriptional
Method in brief: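 In vitro transcription at 37 °C for 2 h allowed the twister ribozyme to cleave itself as it was made. Its 54-nucleotide Oryza sativa template had been synthesised with 97 % wild-type base and 1 % of each other base at the 48 positions downstream of the cleavage site. A template-switching oligonucleotide was used for reverse transcription, followed by PCR amplification and deep sequencing. Whether reads carried upstream sequence set the cleavage status, and relative activity is the fraction cleaved normalised to wild type.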
With CCGCCUAACACUGCCAAUGCCGGCCCCAAGCCCGGAUAAAAGUGGAGGUGGCGG the self-cleavage was 0.04. For CCGCCUAACACUGCCAAUGCCGGGCCCAAGCCCGGAUAAAAGUGGAGGUGGCGG, the self-cleavage was 0.02. For CCGCCUAACACUGCCAAUGCCGGACCCAAGCCCGGAUAAAAGUGGAGGUGGCGG, the self-cleavage was 0.04. With CCGCCUAACACGGCCAAUGCCGGUCCCAAGCCCGGAUAAAAGUGGAGGGAGCGG the self-cleavage was 0.11. In the case of CCGCCUAACACCGCCAAUGCCGGUCCCAAGCCCGGAUAAAAGUGGAGGGAGCGG, the self-cleavage is reported as 0.37. With CCGCCUAACACAGCCAAUGCCGGUCCCAAGCCCGGAUAAAAGUGGAGGGAGCGG the self-cleavage was 0.44. Work on CCGCCUAACACUGCCAAUGCCGGUCCCAAGCCCGGAUAAAAGUGGAGGUGGCGC yielded a self-cleavage of 0.06. With CCGCCUAACACUGCCAAUGCCGGUCCCAAGCCCGGAUAAAAGUGGAGGUGGCGA the self-cleavage was 0.1. CCGCCUAACACUGCCAAUGCCGGUCCCAAGCCCGGAUAAAAGUGGAGGUGGCGU gave a self-cleavage of 0.26. For CCGCCUAACACUGCCAAGGCCGGUCCCAAGCCCGGAUAAAAGUGGAGGGAGCGG, the self-cleavage was 0.79. Work on CCGCCUAACACUGCCAACGCCGGUCCCAAGCCCGGAUAAAAGUGGAGGGAGCGG yielded a self-cleavage of 0.45. CCGCCUAACACUGCCAAAGCCGGUCCCAAGCCCGGAUAAAAGUGGAGGGAGCGG showed a self-cleavage of 0.61. Work on CCGCCUAACACUGCCAAUGCCGGUCCCAAGCCCGGAGAAAAGUGGAGGUGGCGG yielded a self-cleavage of 0.3. Work on CCGCCUAACACUGCCAAUGCCGGUCCCAAGCCCGGAAAAAAGUGGAGGUGGCGG yielded a self-cleavage of 0.12. CCGCCUAACACUGCCAAUGCCGGUCCCAAGCCCGGACAAAAGUGGAGGUGGCGG gave a self-cleavage of 0.18. CCGCCUAACACUGCCAAUGCCGGUCCCAAGCCCGGAUAAAAGUGGAGGGAGCGC showed a self-cleavage of 0.99. Work on CCGCCUAACACUGCCAAUGCCGGUCCCAAGCCCGGAUAAAAGUGGAGGGAGCGA yielded a self-cleavage of 0.97. CCGCCUAACACUGCCAAUGCCGGUCCCAAGCCCGGAUAAAAGUGGAGGGAGCGU showed a self-cleavage of 0.96. In the case of CCGCCUAACACUGCCAAUGCCGGUCCCAAGCCCGGAUAAAAGUGGAGGGAUCGG, the self-cleavage is reported as 0.16. For CCGCCUAACACUGCCAAUGCCGGUCCCAAGCCCGGAUAAAAGUGGAGGGAACGG, the self-cleavage was 0.5. For CCGCCUAACACUGCCAAUGCCGGUCCCAAGCCCGGAUAAAAGUGGAGGGACCGG, the self-cleavage was 0.12. CCGCCUAACACUGCCAAUGCCGGUCCCAAGCCCGGAUAAAAGUGGAGGGAGCGG gave a self-cleavage of 0.76. In the case of CCGCCUAACACUGCCAAUGCCGGUCCCAAGCCCGGAUAAAAGUGGAGGUGUCGG, the self-cleavage is reported as 0.12. CCGCCUAACACUGCCAAUGCCGGUCCCAAGCCCGGAUAAAAGUGGAGGUGACGG showed a self-cleavage of 0.32. With CCGCCUAACACUGCCAAUGCCGGUCCCAAGCCCGGAUAAAAGUGGAGGUGCCGG the self-cleavage was 0.06. For CCGCCUAACACUGCCAAUGCCGGCCCCAAGCCCGGAUAAAAGUGGAGGGAGCGG, the self-cleavage was 0.64. Variant CCGCCUAACACUGCCAAUGCCGGACCCAAGCCCGGAUAAAAGUGGAGGGAGCGG has a self-cleavage of 0.6. CCGCCUAACACUGCCAAUGCCGGGCCCAAGCCCGGAUAAAAGUGGAGGGAGCGG gave a self-cleavage of 0.02. With CCGCCUAACACUGCCAAUGCCGGUCCCAAGCCCGGAUAAAAGUGGAGGUGGCCG the self-cleavage was 0.04. Work on CCGCCUAACACUGCCAAUGCCGGUCCCAAGCCCGGAUAAAAGUGGAGGUGGCAG yielded a self-cleavage of 0.07. With CCGCCUAACACUGCCAAUGCCGGUCCCAAGCCCGGAUAAAAGUGGAGGUGGCUG the self-cleavage was 0.07. Work on CCGCCUAACACUGCCAAUGCCGGUCCCAAGCCCGGACAAAAGUGGAGGGAGCGG yielded a self-cleavage of 0.84. For CCGCCUAACACUGCCAAUGCCGGUCCCAAGCCCGGAAAAAAGUGGAGGGAGCGG, the self-cleavage was 0.38. CCGCCUAACACUGCCAAUGCCGGUCCCAAGCCCGGAGAAAAGUGGAGGGAGCGG showed a self-cleavage of 0.74. With CCGCCUAACACUGCCAAUGCCGGUCCCAAGCCCGGAUAAAAGAGGAGGUGGCGG the self-cleavage was 0.08. In the case of CCGCCUAACACUGCCAAUGCCGGUCCCAAGCCCGGAUAAAAGGGGAGGUGGCGG, the self-cleavage is reported as 0.06. Work on CCGCCUAACACUGCCAAUGCCGGUCCCAAGCCCGGAUAAAAGCGGAGGUGGCGG yielded a self-cleavage of 0.04. CCGCCUAACACUGCCAAUGCCGGUCCCAAGCCCGGAUAAAAGUGGAGGGAGCAG showed a self-cleavage of 0.94. Variant CCGCCUAACACUGCCAAUGCCGGUCCCAAGCCCGGAUAAAAGUGGAGGGAGCCG has a self-cleavage of 0.32. CCGCCUAACACUGCCAAUGCCGGUCCCAAGCCCGGAUAAAAGUGGAGGGAGCUG gave a self-cleavage of 0.9. In the case of CCGCCUAACACGGCCAAUGCCGGUCCCAAGCCCGGAUAAAAGUGGAGGUGGCGG, the self-cleavage is reported as 0.07. For CCGCCUAACACCGCCAAUGCCGGUCCCAAGCCCGGAUAAAAGUGGAGGUGGCGG, the self-cleavage was 0.04. CCGCCUAACACAGCCAAUGCCGGUCCCAAGCCCGGAUAAAAGUGGAGGUGGCGG showed a self-cleavage of 0.09. With CCGCCUAACACUGCCAAUGCCGGUCCCAAGCCCGGAUAAAAGUGGAGGUCGCGG the self-cleavage was 0.31. For CCGCCUAACACUGCCAAUGCCGGUCCCAAGCCCGGAUAAAAGUGGAGGUAGCGG, the self-cleavage was 0.5. Variant CCGCCUAACACUGCCAAUGCCGGUCCCAAGCCCGGAUAAAAGUGGAGGUUGCGG has a self-cleavage of 0.21. Work on CCGCCUAACACUGCCAAAGCCGGUCCCAAGCCCGGAUAAAAGUGGAGGUGGCGG yielded a self-cleavage of 0.15. For CCGCCUAACACUGCCAAGGCCGGUCCCAAGCCCGGAUAAAAGUGGAGGUGGCGG, the self-cleavage was 0.29. Variant CCGCCUAACACUGCCAACGCCGGUCCCAAGCCCGGAUAAAAGUGGAGGUGGCGG has a self-cleavage of 0.16.
